Screening results: PubChem, several laboratories
Shown are actives, neighbours in structure and some others; about 3.7% of the full set was active somewhere.
Calpain2 inh: calpain II (pig) inhibition; 220,000 compounds, 0.37% hits; inhibition, % at 16 µM; AID 1236; purified calpain II, fluorogenic peptide substrate, 30 min;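 active means inhibition above about 50%, limit read from the data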
PKD1 kinase inh: inhibitors of human PKD1 kinase; 200,000 compounds, 0.056% hits; Q15139; PKD1 kinase fluorescence polarization assay; inhibition, % (test concentration not listed); in the data active means inhibition above about 50%
Target sequence (Q15139 whole entry, looked up): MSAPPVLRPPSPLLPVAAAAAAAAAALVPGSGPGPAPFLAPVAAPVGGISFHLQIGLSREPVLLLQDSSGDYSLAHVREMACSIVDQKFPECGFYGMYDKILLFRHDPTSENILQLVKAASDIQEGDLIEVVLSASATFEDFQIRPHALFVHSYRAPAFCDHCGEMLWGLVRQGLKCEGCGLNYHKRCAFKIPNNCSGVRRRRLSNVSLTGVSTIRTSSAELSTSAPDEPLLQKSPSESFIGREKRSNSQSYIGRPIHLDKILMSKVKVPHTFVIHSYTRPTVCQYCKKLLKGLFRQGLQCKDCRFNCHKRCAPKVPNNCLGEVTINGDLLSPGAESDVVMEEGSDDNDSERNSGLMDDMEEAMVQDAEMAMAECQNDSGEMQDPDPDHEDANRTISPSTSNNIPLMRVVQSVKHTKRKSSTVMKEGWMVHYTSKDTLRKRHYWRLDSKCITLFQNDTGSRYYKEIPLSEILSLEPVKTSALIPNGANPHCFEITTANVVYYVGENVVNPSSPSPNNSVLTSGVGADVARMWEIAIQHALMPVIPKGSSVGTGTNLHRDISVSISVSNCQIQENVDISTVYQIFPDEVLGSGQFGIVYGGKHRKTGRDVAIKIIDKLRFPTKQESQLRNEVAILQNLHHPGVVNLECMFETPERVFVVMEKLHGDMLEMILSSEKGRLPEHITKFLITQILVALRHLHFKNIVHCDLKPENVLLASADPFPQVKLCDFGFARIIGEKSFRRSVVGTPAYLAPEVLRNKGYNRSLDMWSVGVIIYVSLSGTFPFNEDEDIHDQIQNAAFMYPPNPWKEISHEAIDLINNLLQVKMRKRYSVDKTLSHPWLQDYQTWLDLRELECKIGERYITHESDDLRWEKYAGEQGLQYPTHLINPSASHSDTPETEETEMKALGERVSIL
Arbovirus anti: antivirals against arbovirus infection; arbovirus infection cell-based antiviral screen; inhibition, % at 10 µM; 200,000 compounds, 0.37% hits; in the data active means inhibition above about 30%
Mdm2 ligase inh: blocks human Mdm2 ubiquitin ligase activity; Q00987; cell-based MDM2 ubiquitination luciferase reporter, 2 h; 0 = plate control, 100 = twice control, blank-subtracted; signal enhancement, % at 5 µM; 210,000 compounds, 0.11% hits;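 active means signal enhancement of 30% or more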;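 further: luminescence tracks abundance of the self-degrading MDM2-luciferase fusion protein; higher signal means inhibition of MDM2 E3 ligase activity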
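Material: stable MDM2–luciferase fusion reporter cells / Quantity: 2000 cells/well / Dosing: single 5 µM compound dose, 0.2% final DMSO / Buffer or medium: DMEM / Schedule: 4 h cell settling then 2 h compound exposure, 37 °C / Detection: luminescence with SteadyLite reagent, 15 min at room temperature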
ROMK mod: human ROMK K+ channel modulation, primary screen; P48048; Tet-inducible ROMK, thallium flux fluorescence; actives lie on both sides; B-score at 10 µM; 130,000 compounds, 2% hits; AID 1918;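 active means signal ratio slope over the read window, or its plate-corrected B-score, at least 3 SD from the plate mean, either direction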;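 further: B-score of the F/F0 ratio slope over 7 to 12 s after thallium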
Cl transport mod: KCC2 (human) Cl- transport modulation; B-score of Tl+ flux slope (higher = more flux/activation; lower = inhibition) at 10 µM; KCC2 cells, thallium flux FluoZin-2 fluorescence; AID 1456; 190,000 compounds, 2.2% hits;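 active means thallium flux slope and its plate-corrected score both differing from the plate sample mean at a set confidence after two filtering rounds, in either direction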;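 further: slope of fluorescence scaled to starting intensity during 10 to 20 s after thallium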
KCC2 sec1: confirmation of human KCC2 transport modulators; 3,700 compounds, 15% hits; AID 1713; shares compounds with Cl transport mod; normalised thallium flux (F/F0 slope) at 10 µM; HEK293-KCC2, thallium flux, FluoZin2 fluorescence; hits give high values;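 active means thallium flux slope above the same plate's solvent-only control mean plus 3 SD; inconclusive means the two replicate wells disagree; inactive means no significant difference from solvent-only control wells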
KCC2 bumet counter: thallium flux persisting under bumetanide in KCC2 cells, counter-screen secondary assay; AID 1714; HEK293-KCC2 + bumetanide/ouabain, thallium flux FluoZin2; hits give high values; normalized thallium flux at 10 µM; shares compounds with Cl transport mod; 3,700 compounds, 49% hits;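 active means thallium entry rate above the same plate's blocked-transporter control wells by more than 3 SD; inconclusive means the two repeat wells disagree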;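 further: raw slope of fluorescence over initial fluorescence between 10 and 20 s after thallium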
KCC2 sec2: KCC2 (human) modulation, second secondary assay | shares compounds with Cl transport mod | HEK293-KCC2, thallium flux FluoZin2 fluorescence; actives lie on both sides; F/F0 rise rate, 10–20 s post-thallium | normalized thallium flux at 10 µM | 3,700 compounds, 23% hits | AID 1715;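 active means thallium flux slope more than 3 SD above or below the plate's solvent-only control mean, mostly below; inconclusive means the two repeat wells disagreed; inactive means no significant shift from solvent-only controls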;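 further: raw slope with 0.1% DMSO as baseline and bumetanide as block control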
HEK counter1: acts in parental HEK cells, KCC2 counter-screen; shares compounds with Cl transport mod; HEK293 parental cells, thallium flux FluoZin2, ouabain; baseline-ratio fluorescence slope, 10–20 s after thallium; thallium flux rate (normalised fluorescence) at 10 µM; 3,700 compounds, 46% hits;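 active means thallium flux rate significantly above the same plate's solvent-only control wells, beyond their mean plus 3 SD; inconclusive means the two replicate wells gave conflicting results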
KCC2 retest ouab: confirmation of human KCC2 modulators with ouabain; shares compounds with Cl transport mod; HEK293-KCC2, thallium flux FluoZin2 fluorescence; bidirectional: low = inhibitor, high = activator; raw Tl+ flux slope (below DMSO = inhibition, above = activation) at 10 µM; 3,700 compounds, 48% hits; AID 1717;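 active means thallium flux slope beyond 3 SD from same-plate DMSO control mean in most replicates, usually higher, sometimes lower; inconclusive means repeat tests gave conflicting results; inactive means no significant difference from controls in most replicates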;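 further: slope of initial-normalized fluorescence between seconds 10 and 20 after thallium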
HEK counter2: counter-screen for KCC2 modulators: effect in parental HEK293 cells; shares compounds with Cl transport mod; thallium flux FluoZin-2 fluorescence slope; thallium flux slope at 10 µM; 3,700 compounds, 33% hits;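 active means thallium flux slope above the same plate's solvent-control mean plus 3 SD in both duplicate wells; inconclusive means duplicate wells that disagreed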;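 further: run without ouabain in cells lacking the KCC2 cotransporter; slope of fluorescence scaled to its starting value between 10 and 20 s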
Numbers without * were called inactive; ? = inconclusive; . = not tested or not shown.

SMILES | Calpain2 inh | PKD1 kinase inh | Arbovirus anti | Mdm2 ligase inh | ROMK mod | Cl transport mod | KCC2 sec1 | KCC2 bumet counter | KCC2 sec2 | HEK counter1 | KCC2 retest ouab | HEK counter2
COc1ccc(S(=O)(=O)NC(C)CCc2ccccc2)cc1 (stereo unspecified) | 9.3 | -6.0 | 0.2 | -12.5 | 0.556 | -0.14 | . | . | . | . | . | .
COc1cccc(CN2CCN(Cc3cccc4nonc34)CC2CCO)c1 (stereo unspecified) | -10.3 | 1.7 | 0.5 | -9.9 | -2.44 | 0.245 | . | . | . | . | . | .
CC(=O)Nc1sc(-c2ccc(Cl)cc2)nc1-c1ccccc1 | -2.3 | . | . | -10.1 | -0.338 | 7.27* | 0.0192* | 0.0547* | 0.0329 | 0.00917* | 0.0238 | 0.0105
CCOC(=O)N1CCN(C(=O)CN(c2cc(Cl)ccc2OC)S(=O)(=O)c2ccccc2)CC1 | -7.8 | -4.4 | 1.9 | -16.8 | -0.63 | . | . | . | . | . | . | .
O=c1[nH]c(=S)[nH]c2sccc12 | 12.7 | -7.5 | 1.6 | 1.1 | -0.716 | 0.0609 | . | . | . | . | . | .
CSc1nnc(-c2cnccn2)n1CCCN1CCCC1=O | -6.5 | -1.8 | 5.5 | -4.5 | 0.701 | 8.24* | 0.00728 | 0.00435 | 0.0319 | 0.00743 | 0.0198 | 0.01
CCOC(=O)/C(N=O)=C(\O)C1CCN(C(=O)OCC)CC1 | -47.7 | -10.6 | 10.5 | -11.6 | . | 0.48 | . | . | . | . | . | .
COc1cccc(CN2CCN(c3nc4nonc4nc3NC3CC3)CC2)c1 | 0.1 | 2.0 | 5.3 | -1.8 | . | 0.0506 | . | . | . | . | . | .
COc1ccc(CNC(=O)c2ccc(C(C)C)cc2)cc1 | 34.0 | 3.4 | -8.6 | -5.9 | . | -0.583 | . | . | . | . | . | .
O=C1CC(N2CCN(C3CC(=O)N(CCc4ccccc4)C3=O)CC2)C(=O)N1CCc1ccccc1 (stereo unspecified) | 0.4 | -15.2 | -0.8 | -0.1 | 0.0221 | 0.0262 | . | . | . | . | . | .
COc1ccccc1/C(O)=C(\C#N)c1nc2ccccc2[nH]1 | -43.4 | -4.9 | 2.6 | 15.0 | 0.148 | . | . | . | . | . | . | .
Cc1[nH]nc2c1C(c1cccc(O)c1)C1=C(CC(C)(C)CC1=O)N2 (stereo unspecified) | -403.1 | 9.9 | 9.5 | -5.4 | . | 0.124 | . | . | . | . | . | .
S=C(N/N=C/c1cccc2ccccc12)Nc1cccc(Cl)c1 | -54.5 | . | . | -8.2 | 0.705 | 3.38* | 0.00886 | 0.00694 | 0.0289 | 0.0116* | 0.0294* | 0.0103
COCCn1c(SCc2csc(-c3ccccc3)n2)nc2ccccc21 | -0.6 | 2.3 | 5.8 | -15.7 | -1.58 | -3.48* | 0.00566 | 0.00494 | 0.0286 | 0.00509* | 0.0153* | 0.00907
c1ccc(CSC2=NNC(c3ccccn3)S2)cc1 (stereo unspecified) | 9.7 | . | . | 36.7* | 0.381 | 28.1* | ? | 0.0261* | ? | 0.0149* | 0.0245* | 0.0176*
O=C(CCC1CCCN(C(=O)c2ccsc2)C1)NCc1ccc(F)c(F)c1 (stereo unspecified) | 7.9 | -1.4 | 1.3 | -7.4 | 0.0324 | . | . | . | . | . | . | .
O=C(NCc1cccnc1)C(=O)Nc1nc(C23CC4CC(CC(C4)C2)C3)cs1 | -1.3 | . | . | -16.2 | . | 1.62 | . | . | . | . | . | .
O=S(=O)(/N=C(\Nc1ccc(F)cc1)C(F)(F)F)c1ccccc1 | 5.4 | -4.1 | 0.0 | -4.0 | -0.795 | . | . | . | . | . | . | .
C/C(=N\NC(=O)c1ccc(=O)[nH]n1)c1cccnc1 | 0.1 | -9.3 | 3.8 | -0.6 | . | 0.0172 | . | . | . | . | . | .
CC(C)(C)NC(=O)C(=O)NNC(=O)c1ccccc1Br | -1.7 | -13.3 | 3.6 | . | 0.157 | 9.55* | 0.0146* | 0.0243* | 0.0357 | ? | 0.0298* | 0.0124
CCOc1ccc(-c2ccc(SCC(=O)Nc3nnc(CC)s3)nn2)cc1 | 1.7 | -2.9 | -2.2 | -23.0 | 1.63 | 4.04* | 0.00578 | 0.00775* | 0.0336 | 0.0102* | ? | 0.0131*
O=C(Cc1ccccc1)NCc1cccnc1 | -29.3 | 1.1 | 8.1 | -5.2 | 0.369 | 0.907 | . | . | . | . | . | .
COc1cc(OC)cc(C(=O)NC(=S)N2CCCCCC2)c1 | -21.7 | -5.1 | -5.4 | -6.0 | 0.446 | 74.4* | 0.0341* | 0.115* | 0.0399* | 0.062* | 0.0832* | 0.0212*
COc1ccccc1/C=C/C=N/n1c(-c2ccccc2)n[nH]c1=S | 1.2 | . | . | -1.1 | . | 0.48 | . | . | . | . | . | .
O=C(Nc1ccccn1)c1cc2cc([N+](=O)[O-])ccc2s1 | -0.6 | 6.6 | 4.7 | -33.5 | 0.52 | -0.374 | . | . | . | . | . | .
SMILES | Calpain2 inh | PKD1 kinase inh | Arbovirus anti | Mdm2 ligase inh | ROMK mod | Cl transport mod | KCC2 sec1 | KCC2 bumet counter | KCC2 sec2 | HEK counter1 | KCC2 retest ouab | HEK counter2
COC(=O)c1ccc(Cl)c(NC(=O)CN(c2ccccc2)S(=O)(=O)c2ccc(OC)cc2)c1 | 19.8 | -3.6 | -1.1 | -24.2 | . | -4.39* | 0.0103 | 0.00631 | ? | 0.00407 | 0.019* | 0.0113
COc1cccc(CN2CCNC(=O)C2CC(=O)N(Cc2cnn(C)c2)C(C)C)c1 (stereo unspecified) | -6.1 | 3.6 | -3.0 | -4.0 | 0.161 | -0.92 | . | . | . | . | . | .
Cc1cc(C(=O)Nc2nc3c(s2)CCCC3)no1 | -5.8 | 9.6 | -5.0 | -3.8 | . | 4.37* | 0.0108 | 0.0151* | 0.0342 | 0.00913* | 0.0241 | ?
N#Cc1ccccc1CSc1nc2ccc(NC(=O)c3ccccc3C(=O)O)cc2s1 | -60.5 | 4.5 | 7.5 | 11.1 | 1.08 | -3.57* | 0.00778 | 0.00498 | 0.0372 | 0.00372 | 0.0169* | 0.0104
CSC1=NNC(c2ccc(C(C)(C)C)cc2)=NN1 | -10.3 | . | . | -10.4 | 0.201 | 0.00188 | . | . | . | . | . | .
Cn1nc(C(=O)Nc2sc3c(c2C#N)CCCC3)ccc1=O | 41.9 | -6.0 | -0.9 | 0.2 | -0.259 | -0.646 | . | . | . | . | . | .
O=C(c1ccc(NC(=S)NCc2ccco2)cc1)N1CCOCC1 | -20.2 | -1.8 | 3.7 | -1.3 | 0.849 | 0.398 | . | . | . | . | . | .
